Assay outcomes: PubChem BioAssay, several laboratories
B2AR ag: human beta-2 adrenergic receptor agonism by FAP. P07550. Am2.2-beta2AR cells, FAP receptor internalization, flow cytometry. response, % (concentration not given with the values). actives 0.43% (n = 340,000). AID 504454;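 active = response above a set limit, near 3 SD of response in nonfluorescent compounds, cut at about 42% in these data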
NadD inh: NadD (S. aureus) enzyme inhibition; purified NadD enzyme, colorimetric absorbance read-out; inhibition, % at 20 µM; actives 0.78% (n = 360,000); in the data active = inhibition above about 26%
GRK2 aptamer HTS: blocks RNA aptamer binding to human GRK2. P25098. bead flow cytometry, FAM-aptamer displacement from GRK2. inhibition of aptamer binding, % at 10 µM. actives 0.59% (n = 330,000). AID 488847;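 active = inhibition of aptamer binding above 40%, roughly 3 SD of noise, on plates passing a quality check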;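 also: median bead fluorescence of bound FAM aptamer so fluorescent compounds give negative values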
Target sequence (P25098 whole entry, looked up): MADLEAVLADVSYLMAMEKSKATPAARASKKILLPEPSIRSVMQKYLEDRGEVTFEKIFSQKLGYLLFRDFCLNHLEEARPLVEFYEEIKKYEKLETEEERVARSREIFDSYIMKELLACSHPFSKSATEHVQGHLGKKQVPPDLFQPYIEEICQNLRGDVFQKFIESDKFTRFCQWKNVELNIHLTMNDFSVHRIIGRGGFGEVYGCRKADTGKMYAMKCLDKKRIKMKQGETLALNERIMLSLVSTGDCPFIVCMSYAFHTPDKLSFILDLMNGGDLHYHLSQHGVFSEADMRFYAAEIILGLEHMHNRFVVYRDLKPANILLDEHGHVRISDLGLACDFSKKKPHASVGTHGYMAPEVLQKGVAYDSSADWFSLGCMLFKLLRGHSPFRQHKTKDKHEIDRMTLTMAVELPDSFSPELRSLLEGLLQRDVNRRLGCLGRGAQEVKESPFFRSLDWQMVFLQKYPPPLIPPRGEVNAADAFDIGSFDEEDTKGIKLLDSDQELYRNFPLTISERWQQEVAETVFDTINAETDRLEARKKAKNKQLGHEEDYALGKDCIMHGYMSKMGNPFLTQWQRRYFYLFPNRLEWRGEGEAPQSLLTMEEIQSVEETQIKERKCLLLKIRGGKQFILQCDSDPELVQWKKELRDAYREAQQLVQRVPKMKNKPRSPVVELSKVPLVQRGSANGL
ABHD5 PLIN5 PPI: blocks binding of human ABHD5 to perilipin-5; Q00G26+Q8WTS1; Split G. princeps luciferase complementation, luminescence, 4 h; inhibition, % at 4 µM; actives 0.78% (n = 360,000);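 active = inhibition above the mean inhibition across every tested compound plus 3 SD, cut at about 22% in these data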;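 also: 0% = DMSO only wells and the 100% control is not disclosed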
SENP1 FRET inh: inhibitors of human SENP1 SUMO protease catalytic domain. recombinant SENP1 catalytic domain, CyPet-SUMO1-YPet FRET cleavage. inhibition, % at 10 µM. actives 0.21% (n = 360,000). AID 624204;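 active = inhibition at least 30% at 10 µM, raw YFP signal under a set limit, fluorescence ratio 0.5 to 1.5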;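 also: 0% = enzyme with DMSO and 100% = no enzyme wells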
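Assay system – human recombinant His6-tagged SENP1 catalytic domain enzyme · Input – SENP1 enzyme, 20 pM final · Buffer or medium – Tris pH 8 buffer plus EDTA, NaCl, BME, BSA, NP40, catalase · Schedule – 50 min reaction at room temperature · Technique – FRET read of cyan and yellow fluorescence · Control set – no-enzyme wells low, DMSO-plus-enzyme wells high control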
ABHD5-PLIN5 conf: ABHD5-PLIN5 interaction inhibition, confirmed | AID 651612 | actives 67% (n = 2,200) | shares compounds with ABHD5 PLIN5 PPI | inhibition, % at 4 µM | biochemical ABHD5-PLIN5 interaction, luminescence; in the data active = inhibition above about 23%;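 also: 0% = DMSO vehicle wells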
HNF4 counter: HNF4 split-luciferase signal hit, counter-screen. shares compounds with ABHD5 PLIN5 PPI. actives 77% (n = 2,200). HNF4 dimerization, luminescence, biochemical. inhibition, % at 4 µM. AID 651674;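 active = mean inhibition across replicate wells exceeding the computed hit threshold, cut at about 13% in these data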;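 also: light from luciferase halves that rejoin when HNF4 fusion proteins dimerize; 0% = DMSO only wells and the 100% control is not given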
Starred values were filed as active, the others as inactive; x = not tested or not shown. A selection: hits, their analogues and other compounds. The true share with any hit is near 2.5%.

SMILES	B2AR ag	NadD inh	GRK2 aptamer HTS	ABHD5 PLIN5 PPI	SENP1 FRET inh	ABHD5-PLIN5 conf	HNF4 counter
CSC(=Nc1ccccc1)N=C(SCc1ccccc1)N(C)C	18	1	x	81*	1	96*	57*
CC1CN(C(=O)COC(=O)Cc2c(Cl)cccc2Cl)CC(C)O1 (stereo not drawn)	3	2	1	7	0	x	x
O=C1[C@H]2CCC=C[C@H]2[C@H](c2cccc(Br)c2)N1Cc1ccccc1	8	-5	0	2	1	x	x
CCCCOC(=O)Nc1cc(C(=O)OC)ccc1C(=O)OC	5	-4	3	28*	2	43*	5
Cn1c(CN2CCCC2)nc2cc(NC(=O)c3ccc(Cl)cc3)ccc21	-8	-8	0	49*	-34	6	-1
COC(=O)CN1C(=O)[C@H]2[C@@H](/C=C/c3ccccc3)N3C(=O)CN(Cc4ccccc4)C(=O)[C@@]3(C)[C@H]2C1=O	2	-3	1	-1	-1	x	x
O=C(NNC(=S)NCc1ccccc1)c1ccc2c(c1)OCO2	7	1	4	3	-1	x	x
O=C(COC(=O)c1ccco1)NCc1ccc2c(c1)OCO2	1	-3	3	3	2	x	x
CCC(C)NC(=O)Nc1ccc2c(c1)N(C)C(=O)c1ccccc1S2 (stereo not drawn)	-7	-2	3	46*	0	60*	0
COc1ccc(-c2cc(N)n(S(=O)(=O)c3c(F)c(F)c(F)c(F)c3F)n2)cc1OC	-239	-3	0	30*	5	50*	6
Cc1ccc(C2C3=C(CCCC3=O)N=C3c4ccccc4C(=O)C32)cc1 (stereo not drawn)	-9	2	0	33*	-1	51*	55*
CCc1ccc(-c2csc3ncn(CC(=O)NCc4ccco4)c(=O)c23)cc1	-1	-5	0	-1	0	x	x
CCOC(=O)C1CCN(C(=O)c2ccc(OC3CCN(C(=O)COC)CC3)cc2)CC1	-13	-6	x	0	-1	x	x
Cc1cc(C(=O)NNC(=O)/C=C/c2ccco2)c(C)o1	-8	2	x	42*	-2	66*	49*
C=CCn1c(=NC(=O)c2cc(Cl)sc2Cl)sc2cc(S(N)(=O)=O)ccc21	-3	17	10	-2	-20	x	x
CC(OC(=O)C1CCN(S(=O)(=O)c2ccc3c(c2)OCCO3)CC1)C(=O)NC1(C#N)CCCCC1 (stereo not drawn)	-2	-5	x	3	1	x	x
O=C(/C=C/c1ccccc1[N+](=O)[O-])c1ccc(F)cc1	5	-9	2	34*	0	86*	83*
CCOc1ccc(C(CN2CCOCC2)C(C)=O)cc1OC (stereo not drawn)	x	5	x	34*	1	12	57*
COc1ccc(C)c2sc(N(CCCN(C)C)C(=O)c3ccc4c(c3)OCCO4)nc12	28	-5	0	23*	-59	17	8
CCOC(=O)Cn1c(=O)c(-c2ccccc2N)nc2ccccc21	0	3	0	5	-5	x	x
O=S(=O)(Nc1cccnc1)c1cccc(C(F)(F)F)c1	6	-5	0	2	0	x	x
CCN(CC)CCNc1ncnc2c1sc1nc(N3CCOCC3)c3c(c12)CCCC3	25	-12	0	12	-1	x	x
Cc1ccc(CNC(=O)CNS(=O)(=O)c2ccc(Br)s2)cc1	-1	-7	0	-2	-2	x	x
Cc1ccc(-c2csc(NC(=O)Cc3ccc(F)cc3)n2)o1	5	6	2	30*	-3	60*	94*
COc1ccccc1N1CCN(C(=O)CNC(=O)c2ccc(Cl)cc2Cl)CC1	-5	0	0	-5	-1	x	x
SMILES	B2AR ag	NadD inh	GRK2 aptamer HTS	ABHD5 PLIN5 PPI	SENP1 FRET inh	ABHD5-PLIN5 conf	HNF4 counter
CC1=CC(C)(C)Nc2ccc(OC(=O)CN3C(=O)CCC3=O)cc21	18	-2	4	80*	-92	96*	33*
COc1cc(CNC(C)(C)CO)cc(Br)c1OCc1ccc(Cl)cc1	18	-11	0	28*	1	13	0
CCOC(=O)N1CCN(C(=O)C2CCN(C(=O)c3ccccc3C)CC2)CC1	49*	19	x	26*	-1	38*	91*
Cn1ccnc1Sc1cc(NCCCO)c([N+](=O)[O-])c2nonc12	46*	-6	2	26*	-12	29*	95*
c1ccc2c(CNc3ccc(CNc4ncn[nH]4)cc3)cccc2c1	4	0	0	3	-1	x	x
COc1ccc(-c2nc(CS(=O)(=O)CC(=O)NCc3ccc4c(c3)OCO4)c(C)o2)cc1	-1	-3	0	10	2	x	x
Cc1ccc(CNC(=O)c2cccc3c2C(=O)c2ccc(N4CCOCC4)cc2S3(=O)=O)cc1	-3	-1	0	5	-14	x	x
CCC1CSC(Nc2ccc(C(=O)/C=C/c3ccc(Br)cc3)cc2)=N1 (stereo not drawn)	11	7	0	24*	0	52*	39*
COc1ccc(OCC(=O)Nc2ccccc2Cl)cc1	-1	-4	1	-1	0	x	x
O=C(CSc1cn(CCNC(=O)c2cccs2)c2ccccc12)NCc1ccccc1	-5	-5	4	-10	5	x	x
O=[N+]([O-])c1cc(C(F)(F)F)cc([N+](=O)[O-])c1Sc1n[nH]c(C(F)(F)F)n1	-5	-6	0	45*	-1	75*	56*
CC(C)c1c(O)nc(SCc2ccccc2)[nH]c1=O	4	2	3	4	2	x	x
O=C1C=CC(=O)N1CCNc1ncc(C(F)(F)F)cc1Cl	69*	4	x	45*	2	61*	107*
Cc1cc(C)c(C#N)c(Sc2nc(C)c([N+](=O)[O-])c(C)c2C#N)n1	x	3	x	31*	2	36*	27*
O=C(Nc1ccc2c(c1)OCCO2)C(c1ccnc2ccccc12)n1c(=O)c(-c2ccco2)nc2ccccc21 (stereo not drawn)	x	x	x	50*	-19	26*	7
COc1ccc(-c2cc(C(F)(F)F)nc(S(C)(=O)=O)n2)cc1	35	-4	3	48*	1	67*	91*
O=C(Nc1nc(-c2ccccc2)cs1)c1ccco1	-7	-3	0	5	-2	x	x
CNC(=O)c1[nH]cnc1C(=O)Nc1ccc(C)cc1	3	-1	0	7	-3	x	x
Cc1ccc(NC(=O)c2nc(S(=O)(=O)Cc3ccccc3C)ncc2Cl)cc1C	32	-4	0	72*	3	98*	97*
